How the values were obtained:
Assay type in all cases: functional
SK-MEL-28 [1] = experiment: Cytotoxicity against human SK-MEL-28 cells assessed as cell growth at 0.05 uM by SRB assay; details: read-out: Activity
NCI-H460 = experiment: Cytotoxicity against human NCI-H460 cells assessed as cell growth at 50 uM by SRB assay; details: read-out: Activity
SK-MEL-28 [2] = experiment: Cytotoxicity against human SK-MEL-28 cells assessed as cell growth at 0.005 uM by SRB assay; details: read-out: Activity
SNB-19 = experiment: Cytotoxicity against human SNB19 cells assessed as cell growth at 0.005 uM by SRB assay; details: read-out: Activity
HCT-15 = experiment: Cytotoxicity against human HCT15 cells assessed as cell growth at 0.05 uM by SRB assay; details: read-out: Activity
Summary of the method: (§1)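 Measured in the NCI-60 human tumour cell line panel using five-dose testing. Growth was recorded at each dose for each cell line, and a GI50 was derived for each line.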

MCF7 = experiment: Cytotoxicity against human MCF7 cells assessed as cell growth at 50 uM by SRB assay; details: read-out: Activity
M14 [3] = experiment: Cytotoxicity against human M14 cells assessed as cell growth at 50 uM by SRB assay; details: read-out: Activity
[4] = Cytotoxicity against human Hs578T cells assessed as cell growth at 0.05 uM by SRB assay; details: Hs-578T, read-out: Activity; summary of the method: as §1
[5] = Cytotoxicity against human Hs578T cells assessed as cell growth at 0.005 uM by SRB assay; details: Hs-578T, read-out: Activity; summary of the method: as §1
KM12 = experiment: Cytotoxicity against human KM12 cells assessed as cell growth at 5 uM by SRB assay; details: read-out: Activity
RPMI-8226 [6] = experiment: Cytotoxicity against human RPMI8226 cells by SRB assay
Summary of the method: (§2)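 NCI-60 panel screen; 5-dose testing giving GI50 per cell line, plus a single 10 µM one-dose test. Method details not given beyond the NCI screen.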

OVCAR-4 [7] = experiment: Cytotoxicity against human OVCAR4 cells assessed as cell growth at 50 uM by SRB assay; details: read-out: Activity
NCI-H23 [8] = experiment: Cytotoxicity against human NCI-H23 cells by SRB assay; summary of the method: as §2
NCI-H322M [9] = experiment: Cytotoxicity against human NCI-H322M cells by SRB assay; summary of the method: as §2
RPMI-8226 [10] = experiment: Cytotoxicity against human RPMI8226 cells assessed as cell growth at 5 uM by SRB assay; details: read-out: Activity
786-0 = experiment: Cytotoxicity against human 786-0 cells assessed as cell growth at 50 uM by SRB assay; details: read-out: Activity
SR [11] = experiment: Cytotoxicity against human SR cells assessed as cell growth at 50 uM by SRB assay; details: read-out: Activity
RXF 393 = experiment: Cytotoxicity against human RXF393 cells assessed as cell growth at 0.005 uM by SRB assay; details: read-out: Activity
SN12C = experiment: Cytotoxicity against human SN12C cells assessed as cell growth at 0.05 uM by SRB assay; details: read-out: Activity
OVCAR-5 = experiment: Cytotoxicity against human OVCAR5 cells assessed as cell growth at 5 uM by SRB assay; details: read-out: Activity
OVCAR-4 [12] = experiment: Cytotoxicity against human OVCAR4 cells by SRB assay; summary of the method: as §2
IGROV-1 = experiment: Cytotoxicity against human IGROV1 cells assessed as cell growth at 50 uM by SRB assay; details: read-out: Activity
NCI-H226 = experiment: Cytotoxicity against human NCI-H226 cells assessed as cell growth at 0.005 uM by SRB assay; details: read-out: Activity
SK-MEL-28 [13] = experiment: Cytotoxicity against human SK-MEL-28 cells assessed as cell growth at 50 uM by SRB assay; details: read-out: Activity
HOP-92 = experiment: Cytotoxicity against human HOP92 cells assessed as cell growth at 0.005 uM by SRB assay; details: read-out: Activity; summary of the method: as §1
SF-268 = experiment: Cytotoxicity against human SF268 cells assessed as cell growth at 0.005 uM by SRB assay; details: read-out: Activity
LOX IMVI = experiment: Cytotoxicity against human LOXIMVI cells assessed as cell growth at 50 uM by SRB assay; details: read-out: Activity
NCI-H23 [14] = experiment: Cytotoxicity against human NCI-H23 cells assessed as cell growth at 0.05 uM by SRB assay; details: read-out: Activity
MDA-MB-231 = experiment: Cytotoxicity against human MDA-MB-231/ATCC cells assessed as cell growth at 5 uM by SRB assay; details: read-out: Activity
CAKI-1 = experiment: Cytotoxicity against human Caki1 cells assessed as cell growth at 50 uM by SRB assay; details: read-out: Activity
SK-OV-3 = experiment: Cytotoxicity against human SKOV3 cells assessed as cell growth at 5 uM by SRB assay; details: read-out: Activity
NCI-H322M [15] = experiment: Cytotoxicity against human NCI-H322M cells assessed as cell growth at 0.005 uM by SRB assay; details: read-out: Activity
SR [16] = experiment: Cytotoxicity against human SR cells assessed as cell growth at 5 uM by SRB assay; details: read-out: Activity
T47D = experiment: Cytotoxicity against human T47D cells assessed as cell growth at 0.5 uM by SRB assay; details: read-out: Activity
BT-549 = experiment: Cytotoxicity against human BT549 cells by SRB assay
HCT-116 = experiment: Cytotoxicity against human HCT116 cells assessed as cell growth at 0.5 uM by SRB assay; details: read-out: Activity; summary of the method: as §1
UO-31 = experiment: Cytotoxicity against human UO31 cells by SRB assay; summary of the method: as §2
OVCAR-4 [17] = experiment: Cytotoxicity against human OVCAR4 cells assessed as cell growth at 0.5 uM by SRB assay; details: read-out: Activity
M14 [18] = experiment: Cytotoxicity against human M14 cells assessed as cell growth at 5 uM by SRB assay; details: read-out: Activity
OVCAR-4 [19] = experiment: Cytotoxicity against human OVCAR4 cells assessed as cell growth at 0.05 uM by SRB assay; details: read-out: Activity
HCC 2998 = experiment: Cytotoxicity against human HCC2998 cells assessed as cell growth at 5 uM by SRB assay; details: read-out: Activity; summary of the method: as §1
SF-539 = experiment: Cytotoxicity against human SF539 cells assessed as cell growth at 0.005 uM by SRB assay; details: read-out: Activity
RPMI-8226 [20] = experiment: Cytotoxicity against human RPMI8226 cells assessed as cell growth at 0.05 uM by SRB assay; details: read-out: Activity
[21] = read-out: LC50 (the source's name)
[22] = read-out: pLC50 (the source's name) (converted)

Compound: COc1cc([C@@H]2c3cc4c(cc3[C@@H](NC(=O)CN3CCN(CCCCCCN5CCN(CC(=O)N[C@@H]6c7cc8c(cc7[C@@H](c7cc(OC)c(O)c(OC)c7)[C@H]7C(=O)OC[C@@H]76)OCO8)CC5)CC3)[C@H]3COC(=O)[C@H]23)OCO4)cc(OC)c1O
- growth at 0.05 µM (SK-MEL-28 [1]): 106%
- growth at 50 µM (NCI-H460): -28%
- growth at 0.005 µM (SK-MEL-28 [2]): 100%
- growth at 0.005 µM (SNB-19): 97%
- growth at 0.05 µM (HCT-15): 93%
- growth at 50 µM (MCF7): 7%
- growth at 50 µM (M14 [3]): -19%
- growth at 0.05 µM [4]: 90%
- growth at 0.005 µM [5]: 95%
- growth at 5 µM (KM12): 46%
- GI50 (RPMI-8226 [6]; read-out: GI50): 0.89 µM
- CC50 (RPMI-8226 [6]; [21]): > 50 µM
- TGI (RPMI-8226 [6]; read-out: TGI): 4.9 µM
- GI50 (RPMI-8226 [6]; read-out: pGI50 (converted)): 0.891 µM
- CC50 (RPMI-8226 [6]; [22]): > 50.1 µM
- TGI (RPMI-8226 [6]; read-out: pTGI (converted)): 4.9 µM
- growth at 50 µM (OVCAR-4 [7]): 21%
- GI50 (NCI-H23 [8]; read-out: GI50): 3.82 µM
- CC50 (NCI-H23 [8]; [21]): > 50 µM
- TGI (NCI-H23 [8]; read-out: TGI): 38.6 µM
- GI50 (NCI-H23 [8]; read-out: pGI50 (converted)): 3.8 µM
- CC50 (NCI-H23 [8]; [22]): > 50.1 µM
- TGI (NCI-H23 [8]; read-out: pTGI (converted)): 38.9 µM
- GI50 (NCI-H322M [9]; read-out: GI50): 30.7 µM
- CC50 (NCI-H322M [9]; [21]): > 50 µM
- TGI (NCI-H322M [9]; read-out: TGI): > 50 µM
- GI50 (NCI-H322M [9]; read-out: pGI50 (converted)): 30.9 µM
- CC50 (NCI-H322M [9]; [22]): > 50.1 µM
- TGI (NCI-H322M [9]; read-out: pTGI (converted)): > 50.1 µM
- growth at 5 µM (RPMI-8226 [10]): -1%
- growth at 50 µM (786-0): -10%
- growth at 50 µM (SR [11]): 1%
- growth at 0.005 µM (RXF 393): 99%
- growth at 0.05 µM (SN12C): 97%
- growth at 5 µM (OVCAR-5): 58%
- GI50 (OVCAR-4 [12]; read-out: GI50): 10.5 µM
- CC50 (OVCAR-4 [12]; [21]): > 50 µM
- TGI (OVCAR-4 [12]; read-out: TGI): > 50 µM
- GI50 (OVCAR-4 [12]; read-out: pGI50 (converted)): 10.5 µM
- CC50 (OVCAR-4 [12]; [22]): > 50.1 µM
- TGI (OVCAR-4 [12]; read-out: pTGI (converted)): > 50.1 µM
- growth at 50 µM (IGROV-1): 47%
- growth at 0.005 µM (NCI-H226): 92%
- growth at 50 µM (SK-MEL-28 [13]): 3%
- growth at 0.005 µM (HOP-92): 88%
- growth at 0.005 µM (SF-268): 97%
- growth at 50 µM (LOX IMVI): -8%
- growth at 0.05 µM (NCI-H23 [14]): 102%
- growth at 5 µM (MDA-MB-231): 79%
- growth at 50 µM (CAKI-1): 57%
- growth at 5 µM (SK-OV-3): 44%
- growth at 0.005 µM (NCI-H322M [15]): 98%
- growth at 5 µM (SR [16]): 6%
- growth at 0.5 µM (T47D): 79%
- GI50 (BT-549; read-out: GI50): 0.757 µM
- CC50 (BT-549; [21]): > 50 µM
- TGI (BT-549; read-out: TGI): 4.24 µM
- GI50 (BT-549; read-out: pGI50 (converted)): 0.759 µM
- CC50 (BT-549; [22]): > 50.1 µM
- TGI (BT-549; read-out: pTGI (converted)): 4.27 µM
- growth at 0.5 µM (HCT-116): 60%
- GI50 (UO-31; read-out: GI50): > 50 µM
- CC50 (UO-31; [21]): > 50 µM
- TGI (UO-31; read-out: TGI): > 50 µM
- GI50 (UO-31; read-out: pGI50 (converted)): > 50.1 µM
- CC50 (UO-31; [22]): > 50.1 µM
- TGI (UO-31; read-out: pTGI (converted)): > 50.1 µM
- growth at 0.5 µM (OVCAR-4 [17]): 90%
- growth at 5 µM (M14 [18]): 35%
- growth at 0.05 µM (OVCAR-4 [19]): 89%
- growth at 5 µM (HCC 2998): 73%
- growth at 0.005 µM (SF-539): 94%
- growth at 0.05 µM (RPMI-8226 [20]): 86%

Source: ChEMBL document CHEMBL3588757, “Structure-based design, synthesis and biological testing of piperazine-linked bis-epipodophyllotoxin etoposide analogs” (Bioorg Med Chem, 2015)
